In publication PMC9090800 (RSC Advances, 2018):
≈ marks a conversion by molar mass, not a printed value.

What was measured:
C. albicans = experiment: Growth curve studies; type: cell-based, Candida albicans
How it was run: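 C. albicans revived on SD agar and pre-grown 16 h at 30 °C in SD broth. About 2 × 10^3 cells per mL were inoculated into 50 mL SD medium containing test compound at 2MIC, MIC or MIC/2, then shaken at 30 °C, 160 rpm. Fluconazole at 31.25 μg mL−1 and untreated cells served as controls. OD600 was read on 1 mL aliquots every 2 h from 0 to 24 h.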

[1] = test system: ergosterol content in C. albicans ATCC 90028; experiment: Sterol estimation assay; type: cell-based, Candida albicans; settings: vs untreated cells
[2] = test system: human embryonic kidney (HEK-293) cells; experiment: Cytotoxicity by MTT assay; type: cell-based; settings: HEK-293, 100 μg mL^−1, 24 h
How it was run: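 HEK-293 cells grown as monolayers in DMEM with 10% FBS, penicillin and streptomycin, 37 °C, 5% CO2, at most 30 passages. Seeded at about 8 × 10^3 cells per well, 24 h before dosing. Test compound (DMSO stock diluted in PBS) given at 10–200 μg mL−1 for 24 h at 37 °C. Serum-free medium, then MTT (5 mg mL−1 in PBS), 4 h. Formazan dissolved in DMSO, A570 read. Triplicate; viability relative to untreated cells.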

C. albicans (ATCC 90028) = experiment: In vitro anticandidal activity, broth dilution; type: cell-based; settings: Candida albicans, ATCC90028, 24 h, read-out: IC50 ± S.D, C. albicans
How it was run: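 Broth dilution followed the NCCLS protocol. Test compound in DMSO was diluted in PBS, then tested at 1000 to 7.8 μg mL−1 in SD broth with about 2.5 × 10^3 cells per mL in 96-well plates. Plates were shaken 24 h at 30 °C, 150 rpm, and read at OD580. IC50 was the concentration halving absorbance versus untreated cells, taken from a log10 concentration versus % inhibition plot. Triplicates were run on separate occasions, with fluconazole as positive control.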

Hemolytic assay = type: cell-based; settings: human, human red blood cells (erythrocyte suspension in PBS)
How it was run: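 Fresh human blood was collected in EDTA and spun 10 min at 2000 rpm. Erythrocytes were washed three times in PBS and made to a 10% (v/v) suspension, then diluted 1:10. Equal volumes of cells and test compound dilution series in PBS were incubated in triplicate for 1 h at 37 °C and re-centrifuged. Supernatant A450 was expressed relative to buffer (0%) and 1% Triton X-100 (100% lysis). Fluconazole was the reference.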

C. tropicalis (ATCC 750) = experiment: In vitro anticandidal activity, broth dilution; type: cell-based, Candida tropicalis; settings: ATCC 750, 24 h, OD 580 nm

| SMILES | growth of Candida cells (C. albicans; 2MIC and MIC, 24 h) | nature of inhibition (C. albicans; no significant growth after 24 h at higher concentrations) | time after which growth was observed (C. albicans; sub-MIC (MIC/2), standard C. albicans strain) | decrease in ergosterol content ([1]; 2MIC (500 μg mL^−1)) | decrease in ergosterol content ([1]; MIC (250 μg mL^−1)) | decrease in ergosterol content ([1]; MIC/2 (125 μg mL^−1)) | cell viability (MTT) [2] | IC50 (C. albicans (ATCC 90028)) | hemolysis at 1 h, 1000 μg mL^−1 (Hemolytic assay) | IC50 ± S.D, C. tropicalis (C. tropicalis (ATCC 750)) |
| --- | --- | --- | --- | --- | --- | --- | --- | --- | --- | --- |
| CCOC(=O)c1nc2ccccc2c(=O)n1Cc1cn(-c2ccc(C)cc2)nn1 [Compound 5n, Ethyl 4-oxo-3-((1-p-tolyl-1H-1,2,3-triazol-4-yl)methyl)-3,4-dihydroquinazoline-2-carboxylate] | did not show any significant growth | fungicidal | 7 h | 57% | 55% | 48% | no significant decrease in cell viability | 14.6 ± 2.1 µg/mL (≈ 37.5 µM) | 41.2% | – |
| CCOC(=O)c1nc2ccccc2c(=O)n1Cc1cn(-c2cccc(Cl)c2)nn1 [Compound 5g, Ethyl 3-((1-(3-chlorophenyl)-1H-1,2,3-triazol-4-yl)methyl)-4-oxo-3,4-dihydroquinazoline-2-carboxylate] | – | – | – | – | – | – | no significant decrease in cell viability | 65.6 ± 3.2 µg/mL (≈ 160 µM) | < 20% | 28.2 ± 2.2 µg/mL (≈ 68.8 µM) |
| O=C(O)c1nc2ccccc2c(=O)n1Cc1cn(-c2ccccc2F)nn1 [Compound 6c, 3-((1-(2-Fluorophenyl)-1H-1,2,3-triazol-4-yl)methyl)-4-oxo-3,4-dihydroquinazoline-2-carboxylic acid] | – | – | – | – | – | – | no significant decrease in cell viability | 101 ± 3.7 µg/mL (≈ 276 µM) | < 20% | – |
| CCOC(=O)c1nc2ccccc2c(=O)n1Cc1cn(-c2ccccc2OC)nn1 [Compound 5e, Ethyl 3-((1-(2-methoxyphenyl)-1H-1,2,3-triazol-4-yl)methyl)-4-oxo-3,4-dihydroquinazoline-2-carboxylate] | – | – | – | – | – | – | no significant decrease in cell viability | 18.6 ± 3.4 µg/mL (≈ 45.9 µM) | < 20% | – |
| OC(Cn1cncn1)(Cn1cncn1)c1ccc(F)cc1F [FLC, fluconazole, reference compound] | – | – | – | – | – | – | – | 15.6 ± 2.2 µg/mL (≈ 50.9 µM) | 78.1% | – |
| COc1ccccc1-n1cc(Cn2c(C(=O)O)nc3ccccc3c2=O)nn1 [Compound 6e, 3-((1-(2-Methoxyphenyl)-1H-1,2,3-triazol-4-yl)methyl)-4-oxo-3,4-dihydroquinazoline-2-carboxylic acid] | – | – | – | – | – | – | no significant decrease in cell viability | 48.2 ± 3.2 µg/mL (≈ 128 µM) | < 20% | – |
| Cc1ccc(-n2cc(Cn3c(C(=O)O)nc4ccccc4c3=O)nn2)cc1 [Compound 6n, 4-Oxo-3-((1-p-tolyl-1H-1,2,3-triazol-4-yl)methyl)-3,4-dihydroquinazoline-2-carboxylic acid] | – | – | – | – | – | – | no significant decrease in cell viability | 87 ± 4 µg/mL (≈ 241 µM) | < 20% | – |
| Cc1cccc(-n2cc(Cn3c(C(=O)O)nc4ccccc4c3=O)nn2)c1 [Compound 6i, 4-Oxo-3-((1-m-tolyl-1H-1,2,3-triazol-4-yl)methyl)-3,4-dihydroquinazoline-2-carboxylic acid] | – | – | – | – | – | – | – | 133 ± 4.2 µg/mL (≈ 369 µM) | – | – |
